Measurements: ChEMBL document CHEMBL3297699, “Synthesis of novel fluoro analogues of MKC442 as microbicides” (J Med Chem, 2014)

What was measured:
[1] = tested on: Human immunodeficiency virus 1; experiment: Antiviral activity against TMC120-resistant HIV1 harboring RT 100I, 138G mutant infected in human MT4 cells assessed as inhibition of virus-induced cytopathogenicity after 4 days by MTT assay; format: functional, organism-based; settings: Human immunodeficiency virus 1, MT4, 96 h
Summary of the method: (§1)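 MT-4 cells grown at 37 °C, 5% CO2 in RPMI-1640 with 10% FCS, penicillin and streptomycin. Compounds taken up in DMSO at […] (stock), then diluted in medium. 1 × 10^4 cells per well with serial compound dilutions, then HIV-1 inoculum sized to give complete cytopathogenicity by day 4. Viability read by MTT. […] Mean of three independent determinations.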

[2] = tested on: Human immunodeficiency virus 1; experiment: Antiviral activity against […] HIV1 harboring 103N, 181C mutant infected in human MT4 cells assessed as inhibition of virus-induced cytopathogenicity after 4 days by MTT assay; format: functional, organism-based; settings: Human immunodeficiency virus 1, MT4, 96 h; summary of the method: as §1
[3] = tested on: Human immunodeficiency virus 1; experiment: Antiviral activity against MC1220-resistant HIV1 harboring RT 100I, 179D, 181C mutant infected in human MT4 cells assessed as inhibition of virus-induced cytopathogenicity after 4 days by MTT assay; format: functional, organism-based; settings: Human immunodeficiency virus 1, MT4, 96 h; summary of the method: as §1
[4] = tested on: Human immunodeficiency virus 1; experiment: Antiviral activity against zidovudine-resistant HIV1 harboring RT 67N, 70R, 215F, 219Q mutant infected in human MT4 cells assessed as inhibition of virus-induced cytopathogenicity after 4 days by MTT assay; format: functional, organism-based; settings: Human immunodeficiency virus 1, MT4, 96 h; summary of the method: as §1
[5] = tested on: Human immunodeficiency virus 1; experiment: Antiviral activity against MDR-resistant HIV1 harboring 41L, 74V, 106A, 215Y mutant infected in human MT4 cells assessed as inhibition of virus-induced cytopathogenicity after 4 days by MTT assay; format: functional, organism-based; settings: Human immunodeficiency virus 1, MT4, 96 h; summary of the method: as §1
[6] = tested on: Human immunodeficiency virus 1; experiment: Antiviral activity against wild type HIV1 3B infected in human MT4 cells assessed as inhibition of virus-induced cytopathogenicity after 4 days by MTT assay; format: functional, organism-based; settings: Human immunodeficiency virus 1, 3B, MT4, 96 h; summary of the method: as §1
[7] = Cytotoxicity against human MT4 cells after 96 hrs by MTT assay; format: cell-based
Summary of the method: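 Serial compound dilutions (from DMSO stocks at […]) are added, then cells are held 96 h at 37 °C in humidified 5% CO2. Viability is read by MTT. The value is the concentration reducing proliferation by 50%, as the mean of three independent determinations, run in parallel with the antiviral assays.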

[8] = tested on: Human immunodeficiency virus 1; experiment: Antiviral activity against […] HIV1 harboring Y181C mutant infected in human MT4 cells assessed as inhibition of virus-induced cytopathogenicity after 4 days by MTT assay; format: functional, organism-based; settings: Human immunodeficiency virus 1, MT4, 96 h; summary of the method: as §1
[9] = tested on: Human immunodeficiency virus 1; experiment: Antiviral activity against 6-[(3,5-Dimethylphenyl)fluoromethyl]-5-ethyl-1-{[[4-(3-hydroxyprop-1-ynyl)benzyl]oxy]methyl}pyrimidine-2,4(1H,3H)-dione-resistant HIV1 harboring RT 106I, 181C mutant infected in human MT4 cells assessed as inhibition of virus-induced cytopathogenicity after 4 days by MTT assay; format: functional, organism-based; settings: Human immunodeficiency virus 1, MT4; summary of the method: as §1
[10] = tested on: Human immunodeficiency virus 1; experiment: Antiviral activity against saquinavir-resistant HIV1 infected in human MT4 cells assessed as inhibition of virus-induced cytopathogenicity after 4 days by MTT assay; format: functional, organism-based; settings: Human immunodeficiency virus 1, MT4, 96 h; summary of the method: as §1
[11] = tested on: Human immunodeficiency virus 1; experiment: Antiviral activity against efavirenz-resistant HIV1 harboring RT 100I, 103R, 179D, 225H mutant infected in human MT4 cells assessed as inhibition of virus-induced cytopathogenicity after 4 days by MTT assay; format: functional, organism-based; settings: Human immunodeficiency virus 1, MT4; summary of the method: as §1
[12] = tested on: Human immunodeficiency virus 1; experiment: Antiviral activity against TMC125-resistant HIV1 harboring RT 109M, 138K, 190E mutant infected in human MT4 cells assessed as inhibition of virus-induced cytopathogenicity after 4 days by MTT assay; format: functional, organism-based; settings: Human immunodeficiency virus 1, MT4, 96 h; summary of the method: as §1
[13] = tested on: Human immunodeficiency virus 1; experiment: Antiviral activity against HIV1 infected in human MT4 cells assessed as lowest compound concentration required to irreversibly knock out vial multiplication treated 4 hrs before infection measured after 40 days by MTT assay; format: functional
Summary of the method: (§2)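 HIV-1-infected MT-4 cells at high MOI (5−10 CCID50/cell) in 40-day assays. Compound is given continuously (chronic), for only the first 4 h after infection, or for 4 h immediately before infection. Cells are resuspended at 10^5 cells/mL every 4 days. The value is the lowest concentration that irreversibly knocks out HIV-1 multiplication, as the mean of three independent determinations.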

[14] = tested on: Human immunodeficiency virus 1; experiment: Antiviral activity against HIV1 CRF01 infected in human dendritic cells assessed as inhibition of p24 in supernatants; settings: Human immunodeficiency virus 1, CRF01, dendritic cells
[15] = tested on: Human immunodeficiency virus 1; experiment: Antiviral activity against HIV1 MP411 infected in human dendritic cells assessed as inhibition of p24 in supernatants; settings: Human immunodeficiency virus 1, MP411, dendritic cells
[16] = tested on: Human immunodeficiency virus 1; experiment: Antiviral activity against HIV1 MP582 infected in human dendritic cells assessed as inhibition of p24 production; settings: Human immunodeficiency virus 1, MP582, dendritic cells
[17] = tested on: Human immunodeficiency virus 1; experiment: Antiviral activity against HIV1 infected in human MT4 cells assessed as lowest compound concentration required to irreversibly knock out vial multiplication treated 4 hrs after infection measured after 40 days by MTT assay; format: functional; summary of the method: as §2
[18] = tested on: Human immunodeficiency virus 1; experiment: Antiviral activity against HIV1 MP634 infected in human dendritic cells assessed as inhibition of p24 in supernatants; settings: Human immunodeficiency virus 1, MP634, dendritic cells
[19] = tested on: Human immunodeficiency virus 1; experiment: Antiviral activity against HIV1 W5269 infected in human dendritic cells assessed as inhibition of p24 production; settings: Human immunodeficiency virus 1, W5269, dendritic cells
[20] = tested on: Human immunodeficiency virus 1; experiment: Antiviral activity against HIV1 CRF02 infected in human dendritic cells assessed as inhibition of p24 in supernatants; settings: Human immunodeficiency virus 1, CRF02, dendritic cells
[21] = tested on: Human immunodeficiency virus 1; experiment: Antiviral activity against HIV1 MP1308 infected in human dendritic cells assessed as inhibition of p24; settings: Human immunodeficiency virus 1, MP1308, dendritic cells
[22] = tested on: Human immunodeficiency virus 1; experiment: Antiviral activity against NRTI-resistant HIV1 MP1315 infected in human dendritic cells assessed as inhibition of p24 in supernatants; settings: Human immunodeficiency virus 1, MP1315, dendritic cells
[23] = tested on: Human immunodeficiency virus 1; experiment: Antiviral activity against HIV1 infected in human MT4 cells assessed as lowest compound concentration required to irreversibly knock out vial multiplication treated by chronic treatment measured after 40 days by MTT assay; format: functional; summary of the method: as §2
[24] = Cytotoxicity against human MT4 cells after 40 days by MTT assay; format: cell-based
Summary of the method: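 Mock-infected MT-4 cells at 1 × 10^5 cells/mL, 37 °C, with various compound concentrations for 40 days. One-tenth of the culture is moved every 3−4 days into fresh drug-containing medium at low density to keep growth exponential. Viability is read by MTT at each passage. The value is the maximum concentration still allowing exponential proliferation, as the mean of three determinations.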

[25] = tested on: Human immunodeficiency virus 1; experiment: Antiviral activity against HIV1 MP1033 infected in human dendritic cells assessed as inhibition of p24; settings: Human immunodeficiency virus 1, MP1033, dendritic cells

SMILES | EC50 [1] | EC50 [2] | EC50 [3] | EC50 [4] | EC50 [5] | EC50 [6] | CC50 at 96 h [7] | EC50 [8] | EC50 [9] | EC50 [10] | EC50 [11] | EC50 [12] | other results
CC(C)(C)NC(=O)[C@@H]1C[C@@H]2CCCC[C@@H]2CN1C[C@@H](O)[C@H](Cc1ccccc1)NC(=O)[C@H](CC(N)=O)NC(=O)c1ccc2ccccc2n1 | 20 nM | 10 nM | 10 nM | 10 nM | 20 nM | 20 nM | 15 µM | 20 nM | 20 nM | 90 nM | 10 nM | 10 nM | 
Cc1c(C(C)c2c(F)cccc2F)nc(N(C)C)[nH]c1=O (configuration not stated) | 2000 nM | > 20000 nM | 3000 nM | 4 nM | 10 nM | 2 nM | ≥ 100 µM | 800 nM | 700 nM | 10 nM | 2000 nM | 3000 nM | Activity [13]: <5 µM; EC99 [14]: 0.001 µM; EC99 [15]: 0.01 µM; EC99 [16]: 0.001 µM; Activity [17]: <5 µM; EC99 [18]: 0.1 µM; EC99 [19]: 0.01 µM; EC99 [20]: 0.01 µM; EC99 [21]: 0.01 µM; EC99 [22]: ≤ 0.0001 µM; Activity [23]: <0.1 µM; MNTC at 960 h [24]: 30 µM; EC99 [25]: 0.01 µM
CCOCn1c(C(F)c2cc(C)cc(C)c2)c(CC)c(=O)[nH]c1=O (configuration not stated) |  | 2000 nM |  | 40 nM |  | 5 nM | 85 µM | 300 nM |  | 9000 nM | 6000 nM |  | 
C=CCOCn1c(C(F)c2cc(C)cc(C)c2)c(CC)c(=O)[nH]c1=O (configuration not stated) |  | 1600 nM |  | 50 nM |  | 4 nM | 64 µM | 200 nM |  | 4200 nM | 2000 nM |  | 
C=C(C)COCn1c(C(F)c2cc(C)cc(C)c2)c(CC)c(=O)[nH]c1=O (configuration not stated) |  | 7000 nM |  | 70 nM | 3400 nM | 8 nM | 40 µM | 400 nM |  | 3800 nM | 4000 nM |  | 
CCc1c(C(F)c2cc(C)cc(C)c2)n(COCc2ccc(I)cc2)c(=O)[nH]c1=O (configuration not stated) |  | 2000 nM |  | 300 nM | 1500 nM | 400 nM | 43 µM | 200 nM |  | 1200 nM | 1400 nM |  | 
CCc1c(C(F)c2cc(C)cc(C)c2)[nH]c(=O)n(COCc2ccc(I)cc2)c1=O (configuration not stated) |  | > 100000 nM |  | 11000 nM | > 100000 nM | 9000 nM | > 100 µM | > 100000 nM |  | 23000 nM | > 100000 nM |  | 
CCc1c(C(F)c2cc(C)cc(C)c2)n(COCc2ccc(C#CC=O)cc2)c(=O)[nH]c1=O (configuration not stated) |  | 14000 nM |  | 100 nM | 2300 nM | 80 nM | 27 µM | 400 nM |  | 5200 nM | 2400 nM |  | 
Cc1cc(C)c(Nc2ccnc(Nc3ccc(C#N)cc3)n2)c(C)c1 [DAPIVIRINE] | > 20000 nM | 50 nM | 100 nM | 1 nM | 2 nM | 3 nM | 2 µM | 40 nM | 100 nM | 3 nM | 200 nM | > 20000 nM | Activity [13]: >20 µM; EC99 [14]: 0.01 µM; EC99 [15]: 0.01 µM; Activity [17]: >20 µM; EC99 [18]: 0.01 µM; EC99 [20]: 0.01 µM; EC99 [21]: 0.01 µM; EC99 [22]: 0.0001 µM; Activity [23]: 0.1 µM; MNTC at 960 h [24]: 0.3 µM; EC99 [25]: 0.01 µM
O=C1Nc2ccc(Cl)cc2[C@@](C#CC2CC2)(C(F)(F)F)O1 [EFAVIRENZ] | 90 nM | 80 nM | 100 nM | 2 nM | 4 nM |  |  |  | 60 nM |  | 6000 nM | 7000 nM | EC99 [14]: 0.01 µM; EC99 [18]: 0.01 µM; EC99 [19]: 0.01 µM; EC99 [20]: 0.01 µM; EC99 [21]: 0.01 µM; EC99 [22]: ≤ 0.0001 µM; EC99 [25]: 0.01 µM
CCOCn1c(Cc2ccccc2)c(C(C)C)c(=O)[nH]c1=O [EMIVIRINE] |  | > 100000 nM |  | 80 nM | 1500 nM |  | > 100 µM | > 10000 nM |  | 60 nM | 100000 nM |  | 
Cc1cc(C#N)cc(C)c1Oc1nc(Nc2ccc(C#N)cc2)nc(N)c1Br [ETRAVIRINE] | 70 nM | 10 nM | 30 nM | 1 nM | 1 nM |  |  | 10 nM | 100 nM |  | 300 nM | 200 nM | 
Cc1ccnc2c1NC(=O)c1cccnc1N2C1CC1 [NEVIRAPINE] | 1000 nM | > 10000 nM | 4000 nM | 60 nM | 3000 nM |  | > 100 µM | > 10000 nM | > 20000 nM |  | > 10000 nM | > 20000 nM | 
Cc1cn([C@H]2C[C@H](N=[N+]=[N-])[C@@H](CO)O2)c(=O)[nH]c1=O [ZIDOVUDINE] | 10 nM | 10 nM | 9 nM | 200 nM | 200 nM | 10 nM |  | 20 nM | 10 nM |  | 10 nM | 8 nM | 
